Calls of active or inactive are those of the source. The calls are words filed in the database; no cut-off is given here.

Experiment [1] has as its target T1, Protein deacetylase HDAC6 (Homo sapiens) (UniProt Q9UBN7).
T1 sequence (whole entry): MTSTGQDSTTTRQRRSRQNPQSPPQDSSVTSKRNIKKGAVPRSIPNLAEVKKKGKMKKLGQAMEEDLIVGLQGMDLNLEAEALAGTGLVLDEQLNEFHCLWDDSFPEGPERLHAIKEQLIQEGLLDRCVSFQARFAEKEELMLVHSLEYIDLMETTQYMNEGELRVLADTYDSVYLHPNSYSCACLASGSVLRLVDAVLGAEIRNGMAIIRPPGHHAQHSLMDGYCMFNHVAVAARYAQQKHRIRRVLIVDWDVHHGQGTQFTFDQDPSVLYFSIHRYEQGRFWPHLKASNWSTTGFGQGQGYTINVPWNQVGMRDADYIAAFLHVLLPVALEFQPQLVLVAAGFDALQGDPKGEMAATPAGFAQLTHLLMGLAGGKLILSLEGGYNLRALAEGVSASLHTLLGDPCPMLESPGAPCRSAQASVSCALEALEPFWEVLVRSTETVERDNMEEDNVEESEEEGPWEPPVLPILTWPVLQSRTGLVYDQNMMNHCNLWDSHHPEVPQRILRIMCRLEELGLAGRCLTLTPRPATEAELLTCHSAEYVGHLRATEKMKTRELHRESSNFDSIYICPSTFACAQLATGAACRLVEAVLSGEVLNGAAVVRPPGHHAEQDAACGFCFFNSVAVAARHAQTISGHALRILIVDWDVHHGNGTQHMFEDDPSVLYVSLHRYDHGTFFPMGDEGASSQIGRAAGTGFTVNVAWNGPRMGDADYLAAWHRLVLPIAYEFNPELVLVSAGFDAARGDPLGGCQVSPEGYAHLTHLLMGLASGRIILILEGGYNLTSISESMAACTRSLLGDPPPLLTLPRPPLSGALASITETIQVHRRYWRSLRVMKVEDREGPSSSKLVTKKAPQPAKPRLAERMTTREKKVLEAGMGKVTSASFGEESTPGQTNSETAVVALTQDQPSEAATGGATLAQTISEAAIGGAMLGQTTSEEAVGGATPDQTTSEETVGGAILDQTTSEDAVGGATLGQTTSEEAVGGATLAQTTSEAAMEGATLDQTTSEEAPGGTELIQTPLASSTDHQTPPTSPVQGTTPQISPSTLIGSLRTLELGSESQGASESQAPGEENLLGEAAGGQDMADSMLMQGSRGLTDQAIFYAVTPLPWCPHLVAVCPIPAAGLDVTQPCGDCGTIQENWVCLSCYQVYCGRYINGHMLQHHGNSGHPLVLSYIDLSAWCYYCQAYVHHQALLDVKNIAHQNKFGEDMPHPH
The experiment can be described thus: Binding affinity to N-terminal GST tagged human recombinant HDAC6 (1 to 1215 residues) expressed in Sf9 insect cells using Z-Lys(Ac)-AMC as fluorogenic substrate assessed as single step slow binding mechanism by measuring linear relationship between Kobs and inhibitor concentration measured every 0.5 mins for 45 mins. In short, it runs like this: (§1)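 Finals were 220 pg/μL enzyme, 93.0 μM ZMAL (5× KM; KM 19.27 μM) and 20 ng/μL trypsin. AMC read continuously (ex 360/em 460) at 37 °C. Curves fitted for kobs, then kobs vs [I] fitted; triplicates.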

In experiment [2] the target is T1, Protein deacetylase HDAC6 (Homo sapiens). Put plainly: Binding affinity to N-terminal GST tagged human recombinant HDAC6 (1 to 1215 residues) expressed in Sf9 insect cells using Z-Lys(Ac)-AMC as fluorogenic substrate assessed as induced-fit mechanism by measuring hyperbolic relationship between Kobs and inhibitor concentration measured every 0.5 mins for 45 mins. An outline of the steps: as §1

The target is the same in experiment [3]. The experiment can be described thus: Irreversible inhibition of N-terminal GST tagged human recombinant HDAC6 (1 to 1215 residues) expressed in Sf9 insect cells using Z-Lys(Ac)-AMC as fluorogenic substrate at 2.5 uM preincubated for 1 hr followed by 100-fold dilution and substrate addition measured every 0.5 mins for 60 mins by microplate reader analysis. An outline of the steps:
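It was then diluted 100-fold in buffer or in inhibitor at the original concentration. Finals were 220 pg/μL enzyme, 93 μM ZMAL and 20 ng/μL trypsin. AMC release was read every 0.5 min for 60 min at 37 °C; triplicates.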

The target in experiment [4] is T2, Histone deacetylase 6 (Danio rerio) (UniProt F8W4B7).
T2 sequence (whole entry): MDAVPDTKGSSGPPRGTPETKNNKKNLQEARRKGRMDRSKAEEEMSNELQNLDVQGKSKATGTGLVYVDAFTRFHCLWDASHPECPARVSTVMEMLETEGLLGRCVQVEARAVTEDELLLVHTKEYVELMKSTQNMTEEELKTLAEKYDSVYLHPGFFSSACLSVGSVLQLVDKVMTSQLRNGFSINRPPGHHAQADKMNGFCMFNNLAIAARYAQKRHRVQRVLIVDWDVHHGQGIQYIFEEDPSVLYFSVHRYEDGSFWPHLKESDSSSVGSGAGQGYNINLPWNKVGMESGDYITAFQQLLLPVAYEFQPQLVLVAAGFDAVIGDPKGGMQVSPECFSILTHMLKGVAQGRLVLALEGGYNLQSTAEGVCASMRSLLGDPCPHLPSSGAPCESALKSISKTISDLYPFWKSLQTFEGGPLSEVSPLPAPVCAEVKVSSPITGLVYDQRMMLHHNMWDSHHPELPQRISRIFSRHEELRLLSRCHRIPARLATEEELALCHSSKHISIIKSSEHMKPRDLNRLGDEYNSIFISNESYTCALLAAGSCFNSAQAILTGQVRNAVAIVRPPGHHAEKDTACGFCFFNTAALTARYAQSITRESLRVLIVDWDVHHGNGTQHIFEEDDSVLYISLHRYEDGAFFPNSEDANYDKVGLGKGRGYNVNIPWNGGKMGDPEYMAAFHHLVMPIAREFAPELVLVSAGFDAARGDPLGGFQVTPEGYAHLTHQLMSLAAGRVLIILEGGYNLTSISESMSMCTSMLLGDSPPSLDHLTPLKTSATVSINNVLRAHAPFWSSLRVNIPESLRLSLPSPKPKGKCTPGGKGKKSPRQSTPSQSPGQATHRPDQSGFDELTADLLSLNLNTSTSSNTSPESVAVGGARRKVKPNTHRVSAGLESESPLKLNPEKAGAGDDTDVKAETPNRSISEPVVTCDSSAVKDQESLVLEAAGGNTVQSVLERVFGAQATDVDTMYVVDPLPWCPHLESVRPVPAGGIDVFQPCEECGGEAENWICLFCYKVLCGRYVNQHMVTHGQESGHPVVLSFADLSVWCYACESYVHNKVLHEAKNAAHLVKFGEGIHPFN
The experiment can be described thus: Irreversible inhibition of Danio rerio HDAC6 using RHKK(Ac)-AMC as fluorogenic substrate at 100 uM preincubated for 1 hr followed by dialysis for 21 hrs and substrate addition for 30 mins by microplate reader analysis. Conditions: Sf9. An outline of the steps: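 zCD2 at 1 μM was incubated with 100 μM inhibitor for 1 h, then dialysed at 4 °C against HEPES pH 7.5 buffer with 0.25% DMSO, overnight, sampled at 6 and 21 h. Each sample was mixed with 250 μM RHKK(Ac)-AMC (pre-mix level) for 30 min. Trypsin/TSA developer was then added and fluorescence read at ex 360/em 460. Triplicates.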

Regarding `FC(F)(F)c1nnc(-c2cnc(NCc3ccccc3)nc2)o1`, the result in experiment [1] was Active.
Regarding `FC(F)c1nnc(-c2cnc(NCc3ccccc3)nc2)o1`, the result in experiment [2] was Active. Besides, the inhibition entry in experiment [3] and in experiment [4] was “Active” in each case.

The record behind these values is ChEMBL document CHEMBL5365542, “Difluoromethyl-1,3,4-oxadiazoles Are Selective, Mechanism-Based, and Essentially Irreversible Inhibitors of Histone Deacetylase 6” (J Med Chem, 2023).
